# Activity calls are given as the source filed them. No cut-off for these calls is given here.
# Tests used:
# Rattus norvegicus = assay: In vivo inverse agonist activity at histamine 3 receptor in rat assessed as inhibition of RAMH-induced dipsogenia at 1 to 10 mg/kg, po measured after 3 days; type: functional, organism-based
# Method in brief: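 Rats were dosed orally with 1, 3 or 10 mg/kg, then given (R)-α-methylhistamine 2.5 mg/kg s.c. Water intake (mL) was measured and reported as mean ± SEM.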
# Histamine H3 receptor = Histamine H3 receptor (Homo sapiens, UniProt Q9Y5N1); assay: Displacement of [3]-RAMH from recombinant human histamine H3 receptor expressed in CHO-K1 cell membranes after 60 mins by scintillation counting
# Sequence of Histamine H3 receptor (Q9Y5N1 whole entry): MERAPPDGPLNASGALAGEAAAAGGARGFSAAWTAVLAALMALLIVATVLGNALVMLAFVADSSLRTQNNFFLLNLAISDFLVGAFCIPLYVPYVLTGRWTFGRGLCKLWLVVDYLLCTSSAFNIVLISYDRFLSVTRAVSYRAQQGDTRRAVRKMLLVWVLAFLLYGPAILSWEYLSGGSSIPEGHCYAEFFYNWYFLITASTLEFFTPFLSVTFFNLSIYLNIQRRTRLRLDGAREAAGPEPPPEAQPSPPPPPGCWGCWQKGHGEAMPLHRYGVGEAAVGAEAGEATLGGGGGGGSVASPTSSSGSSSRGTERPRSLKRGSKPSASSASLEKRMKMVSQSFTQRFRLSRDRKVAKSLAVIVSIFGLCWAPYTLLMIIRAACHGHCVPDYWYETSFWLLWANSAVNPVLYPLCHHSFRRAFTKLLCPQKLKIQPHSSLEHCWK
# [1] = Partition coefficient, log P of the compound; type: physicochemical; conditions: octanol/water
# [2] = Lipophilicity, log D of the compound at pH 7.4; type: physicochemical; conditions: buffer
# [3] = Dissociation constant, pKa1 of the compound by potentiometric titration assay; type: physicochemical
# [4] = Dissociation constant, pKa2 of the compound by potentiometric titration assay; type: physicochemical
# [5] = AUC (0 to 24 hrs) in Wistar rat at 3 mg/kg, po by LC-MS/MS analysis; type: ADME, organism-based; set-up: dose 3 mg/kg, time < 24 hr, route oral; conditions: in vivo
# Method in brief: (§1)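 Fasted male Wistar rats; compound in water for injection, given i.v. (2 mL/kg) or p.o. (10 mL/kg). Plasma exposure measured as AUC0-24hr.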
# [6] = AUC (0 to 24 hrs) in Wistar rat at 1 mg/kg, iv by LC-MS/MS analysis; type: ADME, organism-based; set-up: time < 24 hr, dose 1 mg/kg, route intravenous; conditions: in vivo; for AUC: 24 h; for AUC(0-t) at 24 h: Wistar; method in brief: as §1
# [7] = Tmax in Wistar rat at 3 mg/kg, po or 1 mg/kg, iv by LC-MS/MS analysis; type: ADME, organism-based; conditions: in vivo
# Method in brief: (§2)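 Fasted male Wistar rats were dosed orally and intravenously, with water for injection as the vehicle for both routes, at dosing volumes of 10 mL/kg p.o. and 2 mL/kg i.v.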
# [8] = Volume of distribution at steady state in Wistar rat at 3 mg/kg, po or 1 mg/kg, iv by LC-MS/MS analysis; type: ADME, organism-based; conditions: in vivo; for Vd: Wistar, read-out: Vdss; method in brief: as §2
# [9] = Oral bioavailability in Wistar rat at 3 mg/kg by LC-MS/MS analysis; type: ADME, organism-based; conditions: in vivo; method in brief: as §2
# [10] = Ratio of drug uptake in Wistar rat brain to plasma at 3 mg/kg, po by LC-MS/MS analysis; type: ADME, organism-based; conditions: brain and plasma, read-out: BPR
# Method in brief: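 Fasted male Wistar rats were dosed orally with water for injection as the vehicle. Total brain and plasma concentrations were measured at 1 h after dosing and expressed as a ratio.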
# [11] = Clearance in Wistar rat at 1 mg/kg, iv by LC-MS/MS analysis; type: ADME, organism-based; conditions: in vivo
# Method in brief: (§3)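 Fasted male Wistar rats dosed i.v. in water for injection at 2 mL/kg. Clearance and half-life derived from the i.v. plasma profile.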
# [12] = Half life in Wistar rat at 1 mg/kg, iv by LC-MS/MS analysis; type: ADME, organism-based; conditions: in vivo; method in brief: as §3
# CHO-K1 [13] = assay: Induction of phospholipidosis in CHOK1 cells up to 300 uM incubated for 24 hrs by fluorescent-labeled phospholipid probe NBD-PE based fluorescence assay; type: cell-based, Cricetulus griseus; conditions: chinese hamster, cho-k1, 24 h
# CHO-K1 [14] = assay: Cytotoxicity in CHOK1 cells up to 300 uM incubated for 24 hrs by MTT assay; type: cell-based, Cricetulus griseus; conditions: chinese hamster, cho-k1, 24 h
structure (smiles),measurement,setting,value
Clc1ccc(CCCOCCCN2CCCCC2)cc1,inhibition,Rattus norvegicus,Active
C[C@@H]1CCCN1CC(=O)Nc1ccc(OC2CCN(C3CCC3)CC2)cc1,Ki,Histamine H3 receptor,2.6 nM
Cc1cc(OC2CCN(C3CCC3)CC2)ccc1NC(=O)CN1CCC[C@H]1C,Ki,Histamine H3 receptor,2.4 nM
Cl.Cl.O=C(CN1CCCCC1)Nc1ccc(OC2CCN(C3CCC3)CC2)cc1,Ki,Histamine H3 receptor,4.8 nM
same,logP,[1],3.7
same,logD,[2],1.3
same,pKa,[3],9.2
same,pKa,[4],7.5
same,AUC(0-t) at 24 h,[5],1390 ng·h/mL
same,AUC,[6],1855 ng·h/mL
same,Tmax,[7],3.33 h
same,Vd,[8],20 L/kg
same,bioavailability,[9],37%
same,Kp,[10],36.6
Cc1cc(OC2CCN(C3CCC3)CC2)ccc1NC(=O)CN1CCCC1.Cl.Cl,Ki,Histamine H3 receptor,1.9 nM
same,AUC(0-t) at 24 h,[5],1350 ng·h/mL
same,AUC,[6],3345 ng·h/mL
same,Tmax,[7],2.17 h
same,Vd,[8],27 L/kg
same,bioavailability,[9],20%
same,Kp,[10],1.2
C[C@@H]1CCCN1CC(=O)Nc1ccc(N2CCOCC2)cc1,Ki,Histamine H3 receptor,1460 nM
O=C(Cc1ccncc1)Nc1ccc(OC2CCN(C3CCC3)CC2)cc1.O=C(O)C(O)C(O)C(=O)O,Ki,Histamine H3 receptor,9.51 nM
same,AUC(0-t) at 24 h,[5],545 ng·h/mL
same,AUC(0-t) at 24 h,[6],145 ng·h/mL
same,Tmax,[7],0.25 h
same,Vd,[8],7 L/kg
same,clearance,[11],113 mL/min/kg
same,half-life,[12],1.12 h
same,bioavailability,[9],125%
same,Kp,[10],0.16
O=C(NCCN1CCCCC1)c1ccc(OC2CCN(C3CCC3)CC2)cc1,Ki,Histamine H3 receptor,3.2 nM
O=C(CN1CCOCC1)Nc1ccc(CN2CCCC2)cc1,Ki,Histamine H3 receptor,114 nM
O=C(CN1CCOCC1)Nc1ccc(OC2CCNCC2)cc1,Ki,Histamine H3 receptor,> 10000 nM
O=C(CN1CCCN(C2CCC2)CC1)Nc1ccc(OC2CCN(C3CCC3)CC2)cc1,Ki,Histamine H3 receptor,1.61 nM
Cl.Cl.O=C(CN1CCCC1CO)Nc1ccc(OC2CCN(C3CCC3)CC2)cc1 (stereo not given),Ki,Histamine H3 receptor,1.2 nM
same,logP,[1],2.1
same,logD,[2],0.6
same,pKa,[3],8.9
same,pKa,[4],6.4
same,AUC(0-t) at 24 h,[5],63 ng·h/mL
same,AUC(0-t) at 24 h,[6],212 ng·h/mL
same,Tmax,[7],0.58 h
same,Vd,[8],9 L/kg
same,clearance,[11],67 mL/min/kg
same,half-life,[12],1.88 h
same,bioavailability,[9],10%
O=C(CN1CCC(O)CC1)Nc1ccc(OC2CCN(C3CCC3)CC2)cc1,Ki,Histamine H3 receptor,6.4 nM
COc1cc(OC2CCN(C3CCC3)CC2)ccc1NC(=O)CN1CCOCC1,Ki,Histamine H3 receptor,90.8 nM
C[C@@H]1CCCN1CC(=O)Nc1ccc(CN2CCOCC2)cc1,Ki,Histamine H3 receptor,915 nM
O=C(CN1CCC(F)(F)CC1)Nc1ccc(OC2CCN(C3CCC3)CC2)cc1,Ki,Histamine H3 receptor,23.6 nM
Cc1cc(OC2CCN(C3CCC3)CC2)ccc1NC(=O)CN1CCCCC1,Ki,Histamine H3 receptor,3.3 nM
C[C@@H]1CCCN1Cc1ccc(NC(=O)CN2CCOCC2)cc1,Ki,Histamine H3 receptor,3570 nM
O=C(CN1CCOCC1)Nc1cccc(OC2CCN(C3CCC3)CC2)c1,Ki,Histamine H3 receptor,212 nM
O=C(CN1CCOC(CO)C1)Nc1ccc(OC2CCN(C3CCC3)CC2)cc1 (stereo not given),Ki,Histamine H3 receptor,4.05 nM
O=C(CN1CCOCC1)Nc1ccc(OC2CCN(C3CCCC3)CC2)cc1,Ki,Histamine H3 receptor,29.9 nM
O=C(NCCN1CCCC1)c1ccc(OC2CCN(C3CCC3)CC2)cc1,Ki,Histamine H3 receptor,2.9 nM
CCN(C(=O)CN1CCOCC1)c1ccc(OC2CCN(C3CCC3)CC2)cc1,Ki,Histamine H3 receptor,10.8 nM
O=C(CN1CCOCC1)Nc1ccccc1OC1CCN(C2CCC2)CC1,Ki,Histamine H3 receptor,> 10000 nM
O=C(Cc1cccnc1)Nc1ccc(OC2CCN(C3CCC3)CC2)cc1,Ki,Histamine H3 receptor,15.8 nM
Cl.Cl.O=C(CN1CCCC1)Nc1ccc(OC2CCN(C3CCC3)CC2)cc1,Ki,Histamine H3 receptor,1.1 nM
same,logP,[1],3.2
same,logD,[2],1.2
same,pKa,[3],9.1
same,pKa,[4],7.4
same,AUC(0-t) at 24 h,[5],556 ng·h/mL
same,AUC(0-t) at 24 h,[6],757 ng·h/mL
same,Tmax,[7],3.33 h
same,Vd,[8],34.8 L/kg
same,clearance,[11],13.6 mL/min/kg
same,bioavailability,[9],17%
O=C(CN1CCCCCC1)Nc1ccc(OC2CCN(C3CCC3)CC2)cc1,Ki,Histamine H3 receptor,2.6 nM
same,logP,[1],4.3
same,logD,[2],1.7
same,pKa,[3],9.2
same,pKa,[4],7.6
O=C(CN1CCCCC1)Nc1ccc(OC2CCN(C3CCC3)CC2)cc1C(F)(F)F,Ki,Histamine H3 receptor,14.8 nM
CCN(CC)CC(=O)Nc1ccc(OC2CCN(C3CCC3)CC2)cc1,Ki,Histamine H3 receptor,11.7 nM
CC(C)N1CCC(Oc2ccc(NC(=O)CN3CCOCC3)cc2)CC1.Cl.Cl,logP,[1],1.8
same,logD,[2],0.5
same,pKa,[3],8.9
same,pKa,[4],5
same,AUC(0-t) at 24 h,[5],850 ng·h/mL
same,AUC(0-t) at 24 h,[6],340 ng·h/mL
same,Tmax,[7],0.42 h
same,Vd,[8],6 L/kg
same,clearance,[11],48 mL/min/kg
same,bioavailability,[9],85%
same,Kp,[10],0.33
same,Activity,CHO-K1 [13],Non-Toxic
same,Activity,CHO-K1 [14],Non-Toxic
O=C(CN1CCCCC1)Nc1ccc(OC2CCN(C3CCCC3)CC2)cc1,Ki,Histamine H3 receptor,4.1 nM
O=C(CN1CCCC1)Nc1ccc(OC2CCN(C3CCCC3)CC2)cc1,Ki,Histamine H3 receptor,3.8 nM
CC(C)N1CCC(Oc2ccc(NC(=O)CN3CCCCC3)cc2)CC1,Ki,Histamine H3 receptor,3.8 nM
same,logP,[1],3.4
same,logD,[2],1.6
same,pKa,[3],9.4
same,pKa,[4],7.2
CN(C(=O)CN1CCOCC1)c1ccc(OC2CCN(C3CCC3)CC2)cc1,Ki,Histamine H3 receptor,4.89 nM
O=C1c2ccc(OC3CCN(C4CCC4)CC3)cc2CCN1C1CCN(C2CCC2)CC1,AUC(0-t) at 24 h,[5],1430 ng·h/mL
same,AUC(0-t) at 24 h,[6],1740 ng·h/mL
same,Tmax,[7],6 h
same,Vdss,[8],13 L/kg
same,Kp,[10],0.41
O=C(CN1CCOCC1)Nc1ccc(N2CCN(C3CCC3)CC2)cc1,Ki,Histamine H3 receptor,532 nM
O=C(CN1CCOCC1)Nc1ccc(OC2CCN(C3CCC3)CC2)cc1F,Ki,Histamine H3 receptor,14.9 nM
C[C@@H]1CCCN1CCc1ccc(NC(=O)CN2CCOCC2)cc1,Ki,Histamine H3 receptor,108 nM
Cc1cc(OC2CCN(C3CCC3)CC2)ccc1NC(=O)CN1CCOCC1,Ki,Histamine H3 receptor,22.1 nM
O=C(CN1CCOCC1)Nc1ccc(OC2CCN(C3CCC3)CC2)cc1C(F)(F)F,Ki,Histamine H3 receptor,75.8 nM
CCOC(=O)N1CCN(CC(=O)Nc2ccc(OC3CCN(C4CCC4)CC3)cc2)CC1,Ki,Histamine H3 receptor,1.07 nM
CC(=O)N1CCN(CC(=O)Nc2ccc(OC3CCN(C4CCC4)CC3)cc2)CC1,Ki,Histamine H3 receptor,5.39 nM
CC(C)N1CCC(Oc2ccc(C(=O)NCCN3CCCCC3)cc2)CC1,Ki,Histamine H3 receptor,9.5 nM
O=C(CN1CCCC1)Nc1ccc(OC2CCN(C3CCC3)CC2)cc1C(F)(F)F,Ki,Histamine H3 receptor,26.9 nM
O=C(CN1CCOCC1)Nc1ccc(OC2CCN(C3CCC3)CC2)c(F)c1,Ki,Histamine H3 receptor,62 nM
CC(C)N1CCC(Oc2ccc(C(=O)NCCN3CCCC3)cc2)CC1,Ki,Histamine H3 receptor,10.4 nM
O=C(CN1CCC(F)CC1)Nc1ccc(OC2CCN(C3CCC3)CC2)cc1,Ki,Histamine H3 receptor,11 nM
CC(C)N1CCCN(CC(=O)Nc2ccc(OC3CCN(C4CCC4)CC3)cc2)CC1,Ki,Histamine H3 receptor,0.96 nM
O=C(CN1CCS(=O)(=O)CC1)Nc1ccc(OC2CCN(C3CCC3)CC2)cc1,Ki,Histamine H3 receptor,9.17 nM
O=C(NCCN1CCCC1)c1ccc(OC2CCN(C3CCCC3)CC2)cc1,Ki,Histamine H3 receptor,2.4 nM
same,AUC(0-t) at 24 h,[5],205 ng·h/mL
same,AUC(0-t) at 24 h,[6],174 ng·h/mL
same,Tmax,[7],3.33 h
same,Vd,[8],135 L/kg
same,clearance,[11],156 mL/min/kg
same,bioavailability,[9],48%
O=C(NCCN1CCOCC1)c1ccc(OC2CCN(C3CCC3)CC2)cc1,Ki,Histamine H3 receptor,2.8 nM
same,AUC(0-t) at 24 h,[5],347 ng·h/mL
same,AUC(0-t) at 24 h,[6],255 ng·h/mL
same,Tmax,[7],1.33 h
same,Vd,[8],45 L/kg
same,clearance,[11],51 mL/min/kg
same,half-life,[12],13.8 h
same,bioavailability,[9],46%
same,Kp,[10],0.07
CN(C)CC(=O)Nc1ccc(OC2CCN(C3CCC3)CC2)cc1,Ki,Histamine H3 receptor,6 nM
